NPY Y2 blocker: blocks the human neuropeptide Y Y2 receptor; P49146; NPY-Y2 expressing cells, antagonist mode; inhibition, % at 2.7 µM; actives 0.99% (n = 140,000); AID 793
Target sequence (P49146 whole entry, looked up): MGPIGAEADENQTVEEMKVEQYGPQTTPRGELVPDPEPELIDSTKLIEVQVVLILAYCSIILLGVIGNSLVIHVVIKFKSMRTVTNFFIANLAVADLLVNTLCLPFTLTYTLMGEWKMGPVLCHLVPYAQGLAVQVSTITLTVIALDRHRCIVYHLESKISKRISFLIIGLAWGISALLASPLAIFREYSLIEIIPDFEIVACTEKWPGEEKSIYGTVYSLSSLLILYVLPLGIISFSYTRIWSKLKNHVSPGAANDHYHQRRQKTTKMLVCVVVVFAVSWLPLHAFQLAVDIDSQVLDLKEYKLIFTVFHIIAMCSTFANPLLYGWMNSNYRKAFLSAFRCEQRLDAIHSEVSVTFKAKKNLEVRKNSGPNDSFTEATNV
NPY Y1 blocker: NPY-Y1 (human) receptor antagonism; P25929; HEK293-CNG Y1 cells, membrane potential fluorescence; NPY at EC95, then isoproterenol; inhibition, % at 3.6 µM; actives 1% (n = 200,000);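 active = inhibition above the campaign mean inhibition of all tested compounds plus 3 SD, cut at about 20% in these data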
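Material: HEK293 Y1/CNG channel cell line; also added: NPY (25 nM), isoproterenol (1 µM), Ro 20-1724 (25 µM); doses: one concentration, 3.6 µM, in 0.4% DMSO; schedule: compound incubation 1 h at room temperature, readout 45 min post-stimulation; technique: membrane potential fluorescence; measure: fluorescence ratio normalized to % inhibition between controls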
NPY-Y2 PAM-ag: potentiates or activates human NPY-Y2 receptor; actives 0.45% (n = 220,000); P49146; cells expressing NPY-Y2, potentiator/agonist read-out; activation, % at 3.6 µM; in the data active = activation above about 27%;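 note: cells stimulated with NPY near EC25 plus isoproterenol at EC100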
NPY-Y1 PAM-ag: human NPY-Y1 potentiation or agonism, primary screen. NPY-Y1 expressing cells, potentiator/agonist activation. activation, % at 3.6 µM. actives 0.37% (n = 220,000). AID 1304; in the data active = activation above about 33%, passing the limit was not always enough;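 note: cells stimulated with NPY at EC10 then isoproterenol at EC100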
NPY1 antag conf: human NPY-Y1 antagonism, confirmation; shares compounds with NPY Y1 blocker; HEK293-CNG NPY-Y1, membrane potential fluorescence, cAMP; NPY challenge against isoproterenol-raised cAMP; inhibition, % at 3.6 µM; actives 21% (n = 1,200); in the data active = inhibition above about 20%
NPY2 antag ctr: antagonizes human NPY-Y2, counter-screen to NPY-Y1 antagonists; inhibition, % at 3.6 µM; HEK293 NPY-Y2 CNG membrane potential fluorescence, antagonism; cells given NPY, then isoproterenol; actives 28% (n = 1,200); shares compounds with NPY Y1 blocker
A number is an active result; - = inactive; . = no result given. Shown are actives, neighbours in structure and some others; about 1.9% of the full set was active somewhere. Cut-off read from the data, not from the text of the source, unless noted: active = inhibition above about 17%; inactive = the rest.

SMILES | NPY Y2 blocker | NPY Y1 blocker | NPY-Y2 PAM-ag | NPY-Y1 PAM-ag | NPY1 antag conf | NPY2 antag ctr
COc1ccc(-n2cc(-c3ccccc3)c3c(NCCCN4CCOCC4)ncnc32)cc1 | . | 26 | - | - | - | -
CN(CC1CCOCC1)C(=O)CC1C(=O)NCCN1C/C=C/c1ccccc1 (stereo not given) | . | - | - | - | . | .
CC1=NN(C(=O)c2ccc(Cn3cc([N+](=O)[O-])cn3)cc2)C(O)(C(F)(F)F)C1 (stereo not given) | - | - | - | - | . | .
CCCSc1nc2cc(OC)c(OC)cc2c(=N)n1CCCN1CCOCC1 | . | 71.3 | - | - | 22.4 | 31.7
Cc1nc(SC(C(=O)c2ccccc2)c2ccccc2)nc2ccccc12 (stereo not given) | - | - | - | - | . | .
COC(=O)c1ccccc1NC(=O)COC(=O)c1ccccc1N=Nc1ccc(N(C)C)cc1 | - | - | - | - | . | .
O=C1CSC(c2cccnc2)N1Cc1ccc(Cl)c(Cl)c1 (stereo not given) | . | . | - | - | . | .
COc1cc(NC(=O)C2COc3ccccc3O2)c(OC)cc1Cl (stereo not given) | - | 31 | - | - | - | -
CC(C)Nc1nc(NC(C)C)nc(SCCOC(=O)Nc2ccc(Cl)cc2Cl)n1 | - | 21 | - | - | - | -
O=[N+]([O-])c1ccc(NCCCNS(=O)(=O)c2ccccc2)cc1 | . | - | - | - | . | .
CCCn1c(SCC(=O)Nc2ccccc2N2CCCCC2)nc2c1c(=O)n(C)c(=O)n2C | - | 26 | - | - | - | -
c1ccc(OCCn2c(-c3ccco3)nc3ccccc32)cc1 | - | - | - | - | . | .
O=C(O)CC/C(=C\c1ccc(N2CCOCC2)c([N+](=O)[O-])c1)c1nc2ccccc2s1 | . | 41 | - | - | 54 | 79
CCC(C)(C(=O)NC1CCCCC1)N(Cc1cccs1)C(=O)c1ccccn1 (stereo not given) | . | 22 | - | - | - | -
O=C(/C=C/c1ccccc1)NCCSCc1ccc(Cl)cc1 | - | 21 | - | - | - | -
O=C1N(Cc2cccc(Cl)c2)C[C@@H]2C[C@@H](c3ccco3)N3CCC[C@@]123 | . | 21.9 | - | - | - | -
COc1ccccc1CN(Cc1cc2cc(C)ccc2[nH]c1=O)Cc1nnnn1Cc1ccco1 | - | 33 | - | - | 21 | -
O=C(NCc1cccnc1)/C(=C/c1ccc(-c2ccc(Cl)cc2)o1)S(=O)(=O)c1ccccc1 | - | 24.7 | - | - | - | 21.9
CC1CCN(c2cc(N3CCN(C(=O)c4ccc(F)c(F)c4)CC3)c([N+](=O)[O-])cc2F)CC1 | - | - | - | - | . | .
CCOC(=O)c1c(NC(=O)Cc2cccs2)sc(C)c1C | - | 21.2 | - | - | - | -
CC(C)c1ccc2oc(-c3ccc(NC(=O)c4ncn[nH]4)cc3)nc2c1 | - | - | - | - | . | .
c1ccc(-c2cn(-c3ccccc3)c3[n+]2CCS3)cc1 | . | - | - | - | . | .
COc1ccc(C2Nc3ccccc3C(=O)N2Cc2ccccc2)cc1COc1ccccn1 (stereo not given) | - | 36 | - | - | - | -
CCCn1c(C(=O)OC)cc2c1ccn2-c1ccc(F)cc1 | - | 55 | - | - | - | -
COc1cc(C2C(N3C(=O)c4ccccc4C3=O)C(=O)N2c2cccc(C)c2)cc(OC)c1OC (stereo not given) | - | - | - | - | . | .
SMILES | NPY Y2 blocker | NPY Y1 blocker | NPY-Y2 PAM-ag | NPY-Y1 PAM-ag | NPY1 antag conf | NPY2 antag ctr
CC(OC(=O)CC(NC(=O)c1ccccc1Cl)c1ccccc1)C(=O)Nc1cccc(Cl)c1Cl (stereo not given) | - | 30 | - | - | 27 | 17
Cc1ccccc1C(=O)NC1CCN(C(=O)Nc2ccccc2Cl)CC1 | . | - | - | - | . | .
O=C(NCCN1CCOCC1)c1ccc(=O)n(Cc2ccc(Cl)cc2)c1 | . | - | - | - | . | .
CN(C)/C=C/C(=O)c1nnn(C2CCCCC2)c1NC1CCCCC1 | - | 22.0 | - | - | - | -
COc1cccc(-c2cc(C(=O)Nc3nc4ccccc4s3)c3ccccc3n2)c1 | - | 31 | - | - | 26 | 38
Cn1c(N)c(C(=O)COc2ccc(Cl)cc2Cl)c(=O)n(C)c1=O | . | - | - | - | . | .
Cc1ccc(CSc2nc3ccccc3c(=O)n2Cc2ccco2)cc1 | - | 28 | - | - | - | -
N#Cc1ccc(CSc2nnc(-c3ccccc3)n2Cc2ccco2)cc1 | - | 33 | - | - | - | -
COc1ccc(N2C(=S)NC3c4cc(Cl)ccc4OC2(C)C3C(=O)N(C)C)cc1 (stereo not given) | . | - | - | - | . | .
COCCN1C(=O)c2cc(C(=O)Nc3ccc(OC)c(OC)c3)ccc2C1Nc1ccc(OC)c(OC)c1 (stereo not given) | . | - | - | - | . | .
COc1cc(NC(=O)c2ccc(Cl)cc2)c(OC)cc1Cl | - | 31 | - | - | - | -
COc1cccc(CN2CCN(S(=O)(=O)c3ccc(Br)cc3)CC2)c1 | - | - | - | - | . | .
CC(C)(C)c1ccc(-c2cn(-c3ccc(Br)cc3)c3[n+]2CCCS3)cc1 | . | 55 | - | - | 68 | 32
COc1ccc(N2CCN(c3nc4c(c(=O)n(C)c(=O)n4C)n3Cc3ccccc3)CC2)cc1 | - | - | - | - | . | .
Cc1ccc(C)c(SCc2noc(C(=O)NCC3CCCO3)c2C(=O)O)c1 (stereo not given) | - | 21 | - | - | 22 | -
CCC1CCCCN1S(=O)(=O)c1ccc(C(=O)Nc2nnc(-c3ccccc3Cl)o2)cc1 (stereo not given) | - | - | - | - | . | .
CCOC(=O)c1c(C)noc1CP(=O)(c1ccccc1)c1ccccc1 | - | 31 | - | - | - | -
CC1CCCCC1NC(=O)CN1C(=O)CSc2cc(S(=O)(=O)N3CCCCCC3)ccc21 (stereo not given) | - | 31 | - | - | - | -
COc1ccc(Br)cc1CNC(=O)CCc1nc(-c2ccc(C)cc2)no1 | - | 21 | - | - | - | -
CN1CCN(c2nc(-c3ccco3)cc(C(F)(F)F)n2)CC1 | - | - | - | - | . | .
Cc1cc(NC(=O)/C=C/c2ccccc2)c(C(C)C)cc1O | . | 28.0 | - | - | 25.3 | 23.9
COc1cc(S(=O)(=O)N(Cc2ccccc2)Cc2ccccn2)ccc1-n1cnnn1 | - | - | - | - | . | .
CSc1ccc(CN2CCC(CO)(Cc3ccc(Cl)cc3)CC2)cc1 | . | 52 | - | - | 39 | 48
O=C(NCc1cccs1)C1CCN(S(=O)(=O)c2ccccc2F)CC1 | . | . | - | - | . | .
CCCc1ccc(-c2cc(NC(=O)CSc3nnc(N)s3)n(-c3ccccc3)n2)cc1 | - | - | - | - | . | .
SMILES | NPY Y2 blocker | NPY Y1 blocker | NPY-Y2 PAM-ag | NPY-Y1 PAM-ag | NPY1 antag conf | NPY2 antag ctr
Cc1cccc(Oc2sc(C(=O)c3ccccc3)c(N)c2C#N)c1C | - | 24 | - | - | - | -
CC(Oc1ccc(F)cc1)C(=O)Nc1ccc2ccccc2c1 (stereo not given) | - | 41 | - | - | - | -
CCN(CC)CCn1c(SCC(=O)Nc2ccc(F)cc2)nc2c(sc3ccccc32)c1=O | . | 35 | - | - | - | 29
O=C(COC(=O)Cc1ccccc1F)Nc1cc(S(=O)(=O)N2CCOCC2)ccc1N1CCCC1 | - | - | - | - | . | .
Cc1ccc(C(=O)Nc2ccc([N+](=O)[O-])cn2)o1 | - | - | - | - | . | .
O=C(/C=C/c1ccc(Cl)cc1)NCCSc1ccccc1 | - | 29 | - | - | 20 | 43

Screens (PubChem BioAssay)
